Source: PubChem (several laboratories)
Sampled rows, rich in hits. Any-hit rate of the full collection: about 1.5%.
Apaf1 inhib: inhibitors of human Apaf-1 apoptosome; O14727; reconstituted apoptosome caspase-3 activity, DEVD-Rh110 fluorescence; inhibition, % at 20 µM; 330,000 tested, 0.71% active; AID 489030; active = inhibition of at least 40% at 20 µM
Target sequence (O14727 whole entry, looked up): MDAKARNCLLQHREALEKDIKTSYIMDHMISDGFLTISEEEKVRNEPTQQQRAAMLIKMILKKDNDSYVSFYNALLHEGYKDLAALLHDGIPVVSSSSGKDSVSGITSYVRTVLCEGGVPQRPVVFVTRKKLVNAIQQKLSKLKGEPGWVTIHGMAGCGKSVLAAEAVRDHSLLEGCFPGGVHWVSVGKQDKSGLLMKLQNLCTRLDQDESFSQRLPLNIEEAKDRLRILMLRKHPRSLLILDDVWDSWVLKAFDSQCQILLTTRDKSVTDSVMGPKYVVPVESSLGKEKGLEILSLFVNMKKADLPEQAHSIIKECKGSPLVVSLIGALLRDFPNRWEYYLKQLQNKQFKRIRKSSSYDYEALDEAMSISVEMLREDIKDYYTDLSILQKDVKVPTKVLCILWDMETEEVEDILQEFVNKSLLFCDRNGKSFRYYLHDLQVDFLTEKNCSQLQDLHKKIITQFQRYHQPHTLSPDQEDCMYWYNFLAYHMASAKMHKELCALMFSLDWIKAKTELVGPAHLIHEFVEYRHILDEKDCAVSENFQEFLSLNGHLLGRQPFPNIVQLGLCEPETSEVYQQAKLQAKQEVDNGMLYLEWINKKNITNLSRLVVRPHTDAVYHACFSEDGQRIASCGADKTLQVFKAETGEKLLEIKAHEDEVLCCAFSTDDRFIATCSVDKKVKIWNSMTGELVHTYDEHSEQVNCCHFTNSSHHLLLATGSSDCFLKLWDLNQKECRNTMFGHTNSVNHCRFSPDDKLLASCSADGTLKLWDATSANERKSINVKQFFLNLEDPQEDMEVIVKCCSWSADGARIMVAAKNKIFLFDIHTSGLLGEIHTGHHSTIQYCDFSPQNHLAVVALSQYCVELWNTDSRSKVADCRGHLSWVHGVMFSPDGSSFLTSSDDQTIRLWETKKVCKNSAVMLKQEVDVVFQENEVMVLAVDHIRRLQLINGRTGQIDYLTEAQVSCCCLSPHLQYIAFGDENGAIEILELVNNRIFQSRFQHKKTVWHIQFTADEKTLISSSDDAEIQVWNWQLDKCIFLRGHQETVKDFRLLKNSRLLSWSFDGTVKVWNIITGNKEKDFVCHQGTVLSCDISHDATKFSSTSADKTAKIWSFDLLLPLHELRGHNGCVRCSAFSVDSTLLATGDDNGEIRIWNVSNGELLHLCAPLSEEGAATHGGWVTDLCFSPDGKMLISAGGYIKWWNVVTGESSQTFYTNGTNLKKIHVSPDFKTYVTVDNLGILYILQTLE
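System: Apoptosome proteins | Medium: Hepes pH 7.5 with detergent and BSA | Also added: Cytochrome c trigger plus (Z-DEVD)2-Rh110 caspase-3 substrate | Incubation: 30 min compound preincubation, 50 min activation, room temperature | Detection: Rhodamine 110 fluorescence at Ex 480/Em 540 nm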
UCH37 inh: human UCH37 deubiquitinating enzyme inhibition; inhibition, % (no concentration beside the values); purified proteasome/UCH37, Ub-AMC cleavage fluorescence; AID 588478; 330,000 tested, 0.33% active;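 active = mean inhibition over replicate wells above about 20%, limit read from the data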
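Material: Human UCH37 enzyme supplied as purified proteasome complex | Schedule: 30 min preincubation with enzyme, 25 min cleavage at room temperature | Detection: AMC fluorescence 355/460 nm | Measure: % inhibition of Ub-AMC cleavage fluorescence | Controls: Wells without proteasome as full block, compound-free enzyme plus substrate as uninhibited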
PREPL inh: inhibitors of human prolyl oligopeptidase-like enzyme PREPL. Q4J6C6. recombinant PREPL, fluorescence polarization activity-based probe. inhibition, % at 5.96 µM. 320,000 tested, 0.68% active; in the data active = inhibition above about 43%
UBC13 polyUb: human UBC13 polyubiquitination inhibition | P61088 | UBC13 polyubiquitin chain formation, TR-FRET | inhibition, % at 20 µM | 330,000 tested, 0.47% active | AID 485273; in the data active = inhibition above about 45%, passing the limit was not always enough
Hits are given with their value; i = inactive; nt = not tested or not shown.

SMILES	Apaf1 inhib	UCH37 inh	PREPL inh	UBC13 polyUb
CCn1c2ccccc2c2cc(NC(=O)c3ccc(=O)oc3)ccc21	i	nt	71	i
CCN(CC)C(=O)c1sc(NC(=O)c2c(OC)cccc2OC)c(C#N)c1C	i	29	i	i
CCn1nc(C)c(C=NNC(=S)Nc2ccc(Cl)cc2Cl)c1C	nt	i	nt	nt
O=C(/C=C/c1ccccc1)C1C(=O)c2ccccc2C1=O	i	i	i	i
CCCCCC#CCC#CCC#CCC#CCCCC(=O)O	40.8	nt	i	i
CCOC(=O)C1CCCN(C(=O)c2ccc(CNc3c(N4CCC(C)CC4)c(=O)c3=O)cc2)C1 (stereo not drawn)	i	i	i	i
Oc1cc(Nc2ccccc2)cc2cccnc12	i	i	i	i
CC1(C)CC(=O)c2cn3c(nc2C1)nc1ccccc13	i	i	i	i
COc1ccc(Br)cc1C=NNc1ccc(S(=O)(=O)Nc2ccccc2C(=O)O)cc1[N+](=O)[O-]	nt	i	nt	nt
COc1cc(C=NN2CCN(c3ccccc3)CC2)ccc1OC(C)=O	nt	i	nt	nt
CCOC(=O)N1CCC(n2c(SCC(=O)NCc3ccccc3)nc3ccccc3c2=O)CC1	i	i	i	i
Cc1ccc(CNC(=O)c2ccc3c(=O)n(CC4CCCO4)c(=S)[nH]c3c2)cc1 (stereo not drawn)	i	i	i	i
CC(=NNS(C)(=O)=O)c1ccccc1	nt	i	nt	nt
C[C@]12c3[nH]c4ccccc4c3CCN1C(=O)C(CC(=O)NCCN1CCOCC1)C[C@@H]2C(=O)N1CCOCC1 (stereo partly drawn)	i	i	i	i
COC(CN(C(=O)CCl)C(C(=O)NC1CCCC(C)C1C)c1ccc(C)cc1)OC (stereo not drawn)	i	22	i	i
C#CCOCCOCCOCCNc1nc(N2CCN(C(=O)[C@H]([C@@H](C)CC)n3cc([C@@H](N)CC(C)C)nn3)CC2)nc(N2CCN(C(=O)[C@H](CCCCN)n3cc([C@@H](N)C(C)CC)nn3)CC2)n1 (stereo partly drawn)	i	i	i	i
COCCNC(=O)c1onc(CSc2cc(C)cc(C)c2)c1C(=O)O	i	34	i	i
CCN(CC)c1ccc(NC(=O)CN2CCN(S(=O)(=O)c3cc(Cl)ccc3OC)CC2)cc1	i	i	71.5	i
Cc1ccc(S(=O)(=O)N(CC(=O)NN=Cc2cccc3c2OCCO3)c2ccccc2F)cc1	nt	i	nt	nt
O=C(CNC(=O)c1ccc(S(=O)(=O)N2CCCC2)cc1)NN=Cc1ccc(F)cc1	nt	i	nt	nt
NS(=O)(=O)c1ccc(N/N=C/c2ccccc2C(=O)O)c([N+](=O)[O-])c1	i	nt	i	i
CCOC(=O)c1[nH]c2ccc(Br)cc2c1NC(=O)CCN1CCCC(C)C1 (stereo not drawn)	97	nt	i	i
Nc1cc2nc3ccccc3oc-2cc1=O	47.8	i	i	i
O=C(O/N=C/c1ccc2c(c1)OCO2)c1ccccc1Cl	i	nt	55	i
CC(=O)NC(c1cccs1)c1cc([N+](=O)[O-])c2cccnc2c1O (stereo not drawn)	nt	20	i	nt
SMILES	Apaf1 inhib	UCH37 inh	PREPL inh	UBC13 polyUb
Nc1nc(NC(=O)c2ccc(F)cc2)ns1	i	27.2	i	i
O=C(/C=C/c1ccco1)N1CCCC(c2ccccc2)C1 (stereo not drawn)	i	26	i	i
CN(C)C=Nc1nc(-c2ccc3c(c2)OCO3)cs1	nt	25.7	nt	nt
O=C(CCC(=O)Nc1ccccc1)NN=Cc1ccccc1F	nt	i	nt	nt
C#CCOCCOCCOCCNc1nc(N2CCN(C(=O)[C@H]([C@@H](C)CC)n3cc([C@@H](N)CC(C)C)nn3)CC2)nc(N2CCN(C(=O)[C@H](CCCCN)n3cc([C@@H](N)CC(C)C)nn3)CC2)n1	i	i	i	55
CN(C)C=Nc1nc(-c2ccc3ccccc3c2)cs1	nt	i	nt	nt
COc1cccc(C=NNC(=O)CNC(=O)c2ccc(S(=O)(=O)N3CCCC3)cc2)c1OC	nt	i	nt	nt
C#CCOCCOCCOCCNc1nc(N2CCN(C(=O)[C@H](CCCN=C(N)N)n3cc(C(N)[C@@H](C)CC)nn3)CC2)nc(N2CCN(C(=O)[C@H](CCC(=O)O)n3cc([C@@H](N)CCCCN)nn3)CC2)n1 (stereo partly drawn)	i	33	i	i
Cn1c(SCC(=O)NN=Cc2ccco2)nc2ccccc21	nt	i	nt	nt
CN(C)CCCN(C(=O)c1cc2cc([N+](=O)[O-])ccc2s1)c1nc2cc3c(cc2s1)OCCO3	i	nt	i	73
O=C1C(Cl)=C(NC(=O)c2ccccc2)C(=O)C(Cl)=C1NC(=O)c1ccccc1	56	i	i	i
Oc1ccccc1C=NNc1ccccc1	nt	i	nt	nt
COc1cc2c3nnc(-c4ccc(F)cc4)c-3cn(Cc3cccc(C)c3)c2cc1OC	53	i	i	79
CCCOc1ccc(C=NNC(=O)CCc2n[nH]c(=O)[nH]c2=O)cc1OC	nt	i	nt	nt
CCc1cc2c(nc1CC)CCN(CCC(C)=NO[C@@H](C)c1cc(-c3c(C)cc(C)cc3C)no1)C2	nt	i	nt	nt
CC(=NNC(=O)CNc1ccc(Cl)cc1C)c1ccc(C)cc1	nt	34	nt	nt
CN(CCO)c1cc(Sc2nc3ccccc3s2)c2nonc2c1[N+](=O)[O-]	51.8	i	i	i
CN(C)c1ccc(NC2=C(Cl)C(=O)c3ccccc3C2=O)cc1	42.9	i	i	i
S=C(c1cn(Cc2ccc(Br)cc2)c2ccccc12)N1CCOCC1	i	nt	50	i
COc1cc(C=NNc2ccc(C)cc2)cc(Br)c1O	nt	i	nt	nt
